Experiments:
[1] = target: Deoxycytidine kinase (Homo sapiens) (UniProt P27707); assay: Activity at recombinant dCK (unknown origin) at 100 uM by HPLC analysis
HeLa = assay: Cytostatic activity against human HeLa cells after 4 days by coulter counter analysis; type: functional, cell-based; conditions: 96 h
Method in brief: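 HeLa cervix carcinoma cultures exposed to compound, 4 days at 37 °C; viable cells counted by Coulter counter; IC50 is the concentration giving 50% inhibition of proliferation.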

CCRF-CEM [2] = assay: Cytostatic activity against human dCK-deficient CEM cells after 3 days by coulter counter analysis; type: functional, cell-based; conditions: 72 h
Method in brief: (§1)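 CEM T-lymphocyte cultures exposed to compound, 3 days at 37 °C; living cells counted by Coulter counter; IC50 is the concentration inhibiting proliferation by 50%.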

CCRF-CEM [3] = assay: Cytostatic activity against human CEM cells after 3 days by coulter counter analysis; type: functional, cell-based; conditions: 72 h; method in brief: as §1
L1210 = assay: Cytostatic activity against mouse L1210 cells after 2 days by coulter counter analysis; type: functional, cell-based; conditions: L1210, 48 h
Method in brief: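 Murine leukemia L1210 cultures exposed to compound, 2 days at 37 °C; living cells counted by Coulter counter; IC50 is the concentration inhibiting proliferation by 50%.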

MCF7 = assay: Cytostatic activity against human MCF7 cells after 4 days by coulter counter analysis; conditions: MCF7, 96 h
CCRF-CEM [4] = assay: Ratio of IC50 for human dCK-deficient CEM cells to IC50 for human CEM cells; type: functional
Liver [5] = assay: Prodrug conversion in mouse liver assessed as dFdU formation at 100 uM after 2 hrs by HPLC analysis; type: ADME, tissue-based
Method in brief: (§2)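 Compound at 100 μM in murine liver extract in PBS, 37 °C; sampled at 0, 30 and 120 min; reverse-phase RP-18 HPLC (acetonitrile/H₂O) resolving dFdU and gemcitabine.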

Liver [6] = assay: Prodrug conversion in mouse liver at 100 uM after 2 hrs by HPLC analysis; type: ADME, tissue-based; method in brief: as §2
Serum [7] = assay: Prodrug conversion in human serum assessed as dFdU formation at 100 uM up to 240 mins by HPLC analysis; type: ADME, cell-free; conditions: 4 h
Method in brief: (§3)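 Compound at 100 μM in 50% human serum in PBS, 37 °C; aliquots taken at 0, 60 and 240 min; reverse-phase RP-18 HPLC (acetonitrile/H₂O) resolving dFdU and gemcitabine.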

Serum [8] = assay: Prodrug conversion in human serum assessed as gemicitabine formation at 100 uM by HPLC analysis; type: ADME, cell-free; method in brief: as §3
Liver [9] = assay: Prodrug conversion in mouse liver assessed as dFdU formation at 100 uM by HPLC analysis; type: ADME, tissue-based; method in brief: as §2
Liver [10] = assay: Prodrug conversion in mouse liver assessed as gemicitabine formation at 100 uM by HPLC analysis; type: ADME, tissue-based; method in brief: as §2
Serum [11] = assay: Metabolic stability in human serum assessed as dFdU formation at 100 uM up to 240 mins by HPLC analysis; type: ADME, cell-free; conditions: 4 h; method in brief: as §3

Chain of Deoxycytidine kinase (Homo sapiens) (P27707 whole entry, looked up): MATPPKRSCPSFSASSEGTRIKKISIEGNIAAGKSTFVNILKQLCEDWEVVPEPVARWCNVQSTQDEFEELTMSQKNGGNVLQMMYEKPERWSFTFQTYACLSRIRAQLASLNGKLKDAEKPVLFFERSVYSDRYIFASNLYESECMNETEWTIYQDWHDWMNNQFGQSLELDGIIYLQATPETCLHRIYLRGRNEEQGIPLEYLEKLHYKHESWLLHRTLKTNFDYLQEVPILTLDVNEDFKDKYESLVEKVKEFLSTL

Compound O=C(CCCCCCCCCCF)Nc1ccn([C@@H]2O[C@H](CO)[C@@H](O)C2(F)F)c(=O)n1 has an Activity [1] of less than 1%, an IC50 (HeLa) of 0.011 µM and an IC50 (CCRF-CEM [2]) of 7.2 µM. The IC50 (CCRF-CEM [3]) was 0.059 µM, the IC50 (L1210) was 0.053 µM and the IC50 (MCF7) was 0.0077 µM.

Work on O=c1nc(NCCCCCCCCCCCF)ccn1[C@@H]1O[C@H](CO)[C@@H](O)C1(F)F yielded a Ratio IC50 (CCRF-CEM [4]) of 4.8, an IC50 (HeLa) of 17 µM and an IC50 (CCRF-CEM [2]) of 134 µM. It also gave an IC50 (CCRF-CEM [3]) of 28 µM, an IC50 (L1210) of 28 µM and an IC50 (MCF7) of 26 µM.

With C=CCCCCCCCCCCC(=O)Nc1ccn([C@@H]2O[C@H](CO)[C@@H](O)C2(F)F)c(=O)n1 the Activity [1] was less than 1%, the IC50 (HeLa) was 0.013 µM and the IC50 (CCRF-CEM [2]) was 6.8 µM. For the same compound, the IC50 (CCRF-CEM [3]) was 0.069 µM, the IC50 (L1210) was 0.021 µM and the IC50 (MCF7) was 0.0079 µM.

For O=c1nc(NCCCCCCCCCCCO)ccn1[C@@H]1O[C@H](CO)[C@@H](O)C1(F)F, the Stability (Liver [5]) was “Stable”, the Stability (Liver [6]) was “Stable” and the Stability (Serum [7]) was “Stable”. For the same compound, the Stability (Serum [8]) was “Stable”, the “Ratio IC50” value (CCRF-CEM [4]) was 2 and the IC50 (HeLa) was 22 µM. For the same compound, the IC50 (CCRF-CEM [2]) was 140 µM, the IC50 (CCRF-CEM [3]) was 86 µM and the IC50 (L1210) was 29 µM. For the same compound, the IC50 (MCF7) was 27 µM.

CCCC(CCC)C(=O)Nc1ccn([C@@H]2O[C@H](CO)[C@@H](O)C2(F)F)c(=O)n1 [LY-2334737] was tested, and the IC50 (HeLa) was 0.76 µM, the IC50 (CCRF-CEM [2]) was 161 µM and the IC50 (CCRF-CEM [3]) was 5.2 µM. The IC50 (L1210) was 1.1 µM and the IC50 (MCF7) was 0.55 µM.

C=CCCCCCCCCCNc1ccn([C@@H]2O[C@H](CO)[C@@H](O)C2(F)F)c(=O)n1 was tested, and the Ratio IC50 (CCRF-CEM [4]) was 4.6, the IC50 (HeLa) was 3.4 µM and the IC50 (CCRF-CEM [2]) was 60 µM. The IC50 (CCRF-CEM [3]) was 13 µM, the IC50 (L1210) was 7 µM and the IC50 (MCF7) was 28 µM.

Compound CCCCCCCCCCC(=O)Nc1ccn([C@@H]2O[C@H](CO)[C@@H](O)C2(F)F)c(=O)n1 has an IC50 (HeLa) of 0.0089 µM, an IC50 (CCRF-CEM [2]) of 5.8 µM and an IC50 (CCRF-CEM [3]) of 0.06 µM. The IC50 (L1210) was 0.014 µM and the IC50 (MCF7) was 0.0053 µM.

In the case of O=C(CCCCCCCCCCO)Nc1ccn([C@@H]2O[C@H](CO)[C@@H](O)C2(F)F)c(=O)n1, the Drug metabolism (Liver [9]) is reported as “Active”, the Drug metabolism (Liver [10]) is reported as “Active” and the Drug metabolism (Serum [7]) is reported as “Active”. For the same compound, the Drug metabolism (Serum [8]) was “Active”, the IC50 (HeLa) was 0.049 µM and the IC50 (CCRF-CEM [2]) was 19 µM. For the same compound, the IC50 (CCRF-CEM [3]) was 0.24 µM, the IC50 (L1210) was 0.023 µM and the IC50 (MCF7) was 0.0081 µM.

Compound C=CCCCCCCC(=O)Nc1ccn([C@@H]2O[C@H](CO)[C@@H](O)C2(F)F)c(=O)n1 has an IC50 (HeLa) of 0.042 µM, an IC50 (CCRF-CEM [2]) of 20 µM and an IC50 (CCRF-CEM [3]) of 0.14 µM. It also gave an IC50 (L1210) of 0.024 µM and an IC50 (MCF7) of 0.0079 µM.

With C=CCCCCCCCCC(=O)Nc1ccn([C@@H]2O[C@H](CO)[C@@H](O)C2(F)F)c(=O)n1 the IC50 (HeLa) was 0.012 µM, the IC50 (CCRF-CEM [2]) was 12 µM and the IC50 (CCRF-CEM [3]) was 0.071 µM. For the same compound, the IC50 (L1210) was 0.018 µM and the IC50 (MCF7) was 0.0062 µM.

For Nc1ccn([C@@H]2O[C@H](CO)[C@@H](O)C2(F)F)c(=O)n1 [GEMCITABINE], the Stability (Serum [11]) was “Unstable”, the Activity [1] was 15% and the IC50 (HeLa) was 0.0099 µM. For the same compound, the IC50 (CCRF-CEM [2]) was 7.6 µM, the IC50 (CCRF-CEM [3]) was 0.069 µM and the IC50 (L1210) was 0.013 µM. The IC50 (MCF7) was 0.0072 µM.

From ChEMBL document CHEMBL3108757, “Synthesis and cytostatic evaluation of 4-N-alkanoyl and 4-N-alkyl gemcitabine analogues” (J Med Chem, 2014)
